According to ChEMBL document CHEMBL1773023, “Potent and selective phosphopeptide mimetic prodrugs targeted to the Src homology 2 (SH2) domain of signal transducer and activator of transcription 3” (J Med Chem, 2011):
Calls of active or inactive are those of the source. No cut-off for these calls is given here.

Legend:
[1] = target: T1, Signal transducer and activator of transcription 3 (Homo sapiens, UniProt P40763); test: Binding affinity to SH2 domain of Stat3 by fluorescence polarization assay
Method in brief: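 Recombinant Stat3, expressed and purified, tested against phosphopeptides and peptidomimetics in a fluorescence polarization competition assay. Affinity is reported as an inhibition constant (K_I).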

[2] = target: T1, Signal transducer and activator of transcription 3; test: Inhibition of SH2 domain of Stat3 constitutive phosphorylation at Tyr705 in human MDA-MB-468 cells at 0.5 uM after 2 hrs by Western blotting; format: cell-based
Method in brief: (§1)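 MDA-MB-468 cells (4×10^5/well, DMEM 10% FCS, overnight) given prodrug from freshly made 10 mM DMSO stock for 2 h. Lysates in Hepes pH 7.4 Triton buffer with phosphatase/protease inhibitors; 12 μg protein on 8% SDS-PAGE, PVDF, probed for pStat3 Y705 by ECL, then stripped and reprobed for total Stat3.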

[3] = target: T1, Signal transducer and activator of transcription 3; test: Inhibition of SH2 domain of Stat3 constitutive phosphorylation at Tyr705 in human MDA-MB-468 cells at 0.1 uM after 2 hrs by Western blotting; format: cell-based; method in brief: as §1
[4] = target: T1, Signal transducer and activator of transcription 3; test: Inhibition of SH2 domain of Stat3 constitutive phosphorylation at Tyr705 in human MDA-MB-468 cells after 2 hrs by Western blotting; format: cell-based; method in brief: as §1

T1 sequence (P40763 whole entry, the tested form may be a part): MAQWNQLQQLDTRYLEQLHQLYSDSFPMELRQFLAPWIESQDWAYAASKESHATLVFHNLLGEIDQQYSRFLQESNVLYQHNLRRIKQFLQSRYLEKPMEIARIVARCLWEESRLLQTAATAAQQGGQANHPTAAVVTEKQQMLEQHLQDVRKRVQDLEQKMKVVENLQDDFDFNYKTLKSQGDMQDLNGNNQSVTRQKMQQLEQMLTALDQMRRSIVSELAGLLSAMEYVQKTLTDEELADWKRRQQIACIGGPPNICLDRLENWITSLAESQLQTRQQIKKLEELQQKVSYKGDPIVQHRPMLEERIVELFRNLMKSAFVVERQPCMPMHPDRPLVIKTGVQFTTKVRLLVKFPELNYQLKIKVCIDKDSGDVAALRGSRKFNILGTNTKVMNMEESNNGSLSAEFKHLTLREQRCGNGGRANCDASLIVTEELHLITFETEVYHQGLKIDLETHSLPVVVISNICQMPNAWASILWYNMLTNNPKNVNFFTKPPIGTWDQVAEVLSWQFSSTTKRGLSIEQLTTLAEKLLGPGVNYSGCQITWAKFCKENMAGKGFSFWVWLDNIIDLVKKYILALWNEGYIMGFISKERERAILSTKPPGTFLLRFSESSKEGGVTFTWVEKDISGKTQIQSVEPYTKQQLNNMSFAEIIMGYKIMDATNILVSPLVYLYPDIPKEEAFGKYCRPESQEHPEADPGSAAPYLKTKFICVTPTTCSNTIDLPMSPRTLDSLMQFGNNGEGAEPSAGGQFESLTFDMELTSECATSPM

Row | Structure (SMILES) | Ki [1] [nM] | further results
1 | C/C(=C\C(=O)N[C@H]1CCc2cccc3c2N(C1=O)[C@H](C(=O)NCCOC(N)=O)C3)c1ccc(OP(=O)(O)O)cc1 | 188 | 
2 | C[C@H](CCC(N)=O)NC(=O)[C@@H]1Cc2cccc3c2N1C(=O)[C@@H](NC(=O)/C=C/c1ccc(C(F)(F)P(=O)(OCOC(=O)C(C)(C)C)OCOC(=O)C(C)(C)C)cc1)CC3 |  | inhibition [2]: Active; inhibition [3]: Active
3 | C/C(=C\C(=O)N[C@@H](CC(C)C)C(=O)N1CCC[C@H]1C(=O)N[C@H](C)CCC(N)=O)c1ccc(OP(=O)(O)O)cc1 | 144 | 
4 | CCCC[C@H](NC(=O)/C=C(\C)c1ccc(OP(=O)(O)O)cc1)C(=O)N1C[C@H]2C[C@H]2[C@H]1C(=O)N[C@@H](CCC(N)=O)C(=O)NCc1ccccc1 | 33 | 
5 | C/C(=C\C(=O)N[C@H]1CCc2cccc3c2N(C1=O)[C@H](C(=O)N[C@H](C)CCC(N)=O)C3)c1ccc(OP(=O)(O)O)cc1 | 105 | 
6 | C/C(=C\C(=O)N[C@H]1CCc2cccc3c2N(C1=O)[C@H](C(=O)NCCNC(N)=O)C3)c1ccc(OP(=O)(O)O)cc1 | 386 | 
7 | C/C(=C\C(=O)N[C@@H](CC(C)C)C(=O)N1C[C@H]2C[C@H]2[C@H]1C(=O)NCCNC(N)=O)c1ccc(OP(=O)(O)O)cc1 | 39 | 
8 | CCCC[C@H](NC(=O)/C=C/c1ccc(OP(=O)(O)O)cc1)C(=O)N1C[C@H]2C[C@H]2[C@H]1C(=O)N[C@@H](CCC(N)=O)C(=O)NCc1ccccc1 | 48 | 
9 | C/C(=C\C(=O)N[C@@H](CC(C)C)C(=O)N1CCC[C@H]1C(=O)N[C@@H](CCC(N)=O)C(=O)NCc1ccccc1)c1ccc(OP(=O)(O)O)cc1 | 66 | 
10 | C/C(=C\C(=O)N[C@H]1CCc2cccc3c2N(C1=O)[C@H](C(=O)N[C@@H](CCC(N)=O)C(=O)NCc1ccccc1)C3)c1ccc(C(F)(F)P(=O)(OCOC(=O)C(C)(C)C)OCOC(=O)C(C)(C)C)cc1 |  | inhibition [4]: Dose-dependent effect
11 | C/C(=C\C(=O)N[C@@H](CC(C)C)C(=O)N1CCC[C@H]1C(=O)NCCNC(N)=O)c1ccc(OP(=O)(O)O)cc1 | 94 | 
